Test results taken from ChEMBL document CHEMBL5329173, “Proline pre-conditioning of Jurkat cells improves recovery after cryopreservation” (RSC Med Chem, 2023).
Activity calls are given as the source filed them. The calls are words filed in the database; no cut-off is given here.

Experiments:
[1] = tested on: Jurkat E6.1; assay: Cytotoxicity against human Jurkat E6.1 cells assessed as decrease in metabolic activity at 200 mM incubated for 24 hrs by resazurin assay; format: toxicity, cell-based; conditions: jurkat e6.1, 24 h, 200000 µM
Method in brief: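 Cells were incubated 24 h at 37 °C in medium containing 200 mM additive, then readjusted to 1 × 10^6 cells per mL. They were resuspended in resazurin solution made in additive-free complete medium and incubated 3 or 4 h at 37 °C. Fluorescence was read at 590/35 nm emission and expressed as % of untreated control. Mean ± SD, at least three independent experiments.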

[2] = Cytotoxicity against human Jurkat E6.1 cells assessed as cell growth inhibition at 200 mM incubated for 24 hrs by trypan blue exclusion method relative to control; format: toxicity, cell-based; conditions: read-out: Activity
Method in brief: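 Amino acid additives dissolved in complete Advanced RPMI 1640 (base medium contains 0.17 mM L-proline, 0.10 mM L-alanine) and sterile filtered. Jurkat cells seeded at 1 × 10^6 mL−1 and held 24 h at 37 °C, 5% CO2 without freezing. Counts taken every 4 h, with live/dead scored by trypan blue exclusion on an automated counter. Growth and viability were compared with additive-free medium; mean ± SD of independent experiments.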

[3] = tested on: Jurkat E6.1; assay: (§1) Effect of compound on cryopreserved human Jurkat E6.1 cells recovery assessed as increase in post-thaw cell recovery at 200 mM preincubated for 24 hrs followed by media replacement and cryopreserved at -1 degreeC/min to -80 degreeC/min and measured after 24 hrs post-thaw by trypan blue exclusion method (Rvb=63 %); format: functional
Method in brief: (§2)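 Cells were pre-incubated 24 h in medium with amino acid at the stated density, then the medium was replaced with fresh additive-free medium. Cells were adjusted to 1 × 10^6 cells per mL and held 10 min at room temperature in medium with 5% DMSO. They were cooled at −1 °C min−1 to −80 °C and stored ≥24 h. Thawing was 5 min in a 37 °C water bath, followed by culture at 37 °C, 5% CO2. Recovery relative to pre-freeze count was determined by trypan blue exclusion.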

[4] = tested on: Jurkat E6.1; assay: as §1, with “cell recovery at 0.5 millions/ml cell density at 200” for “cell recovery at 200”, “exclusion method” for “exclusion method (Rvb=63 %)”; format: functional; method in brief: as §2
[5] = Cytotoxicity against human Jurkat E6.1 cells assessed as cell growth inhibition at 100 mM incubated for 24 hrs by trypan blue exclusion method relative to control
[6] = tested on: Jurkat E6.1; assay: as §1, with “cell recovery at 0.8 millions/ml cell density at 200” for “cell recovery at 200”, “exclusion method” for “exclusion method (Rvb=63 %)”; format: functional, cell-based; method in brief: as §2

SMILES	Activity [1]	inhibition at 24 h, 200000 µM [2] [%]	Activity [3] [%]	Activity [4] [%]	inhibition at 24 h, 100000 µM [5] [%]	Activity [6]
O=C(O)[C@H]1CCCN1 [D-PROLINE]	Toxic	107	52	–	–	–
O=C(O)[C@@H]1CCCN1 [PROLINE]	Non-Toxic	46	70	77	34	Active
C[C@H](N)C(=O)O [ALANINE]	Non-Toxic	72	49	83	–	Active
